In ChEMBL document CHEMBL1157667, “Synthesis of glycyrrhetinic acid derivatives for the treatment of metabolic diseases” (Bioorg Med Chem, 2010) one finds IC50 and inhibition data, which are given here for 19 compounds.

11-beta-hydroxysteroid dehydrogenase 1 (Homo sapiens), sequence (P28845 whole entry, looked up): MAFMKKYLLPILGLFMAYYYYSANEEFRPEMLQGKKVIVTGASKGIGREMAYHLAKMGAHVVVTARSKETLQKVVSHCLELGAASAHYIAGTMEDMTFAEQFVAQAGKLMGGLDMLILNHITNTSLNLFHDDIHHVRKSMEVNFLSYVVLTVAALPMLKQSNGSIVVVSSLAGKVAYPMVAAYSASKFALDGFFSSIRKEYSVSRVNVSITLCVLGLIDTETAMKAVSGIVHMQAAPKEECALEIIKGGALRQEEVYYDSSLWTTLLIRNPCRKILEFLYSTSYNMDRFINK

For the first test, the target named is 11-beta-hydroxysteroid dehydrogenase 1 (Rattus norvegicus, UniProt P16232). Briefly: Inhibition of 11beta-HSD1 in rat liver assessed as cortisone level. The class given is tissue-based.
11-beta-hydroxysteroid dehydrogenase 1, sequence (P16232 whole entry): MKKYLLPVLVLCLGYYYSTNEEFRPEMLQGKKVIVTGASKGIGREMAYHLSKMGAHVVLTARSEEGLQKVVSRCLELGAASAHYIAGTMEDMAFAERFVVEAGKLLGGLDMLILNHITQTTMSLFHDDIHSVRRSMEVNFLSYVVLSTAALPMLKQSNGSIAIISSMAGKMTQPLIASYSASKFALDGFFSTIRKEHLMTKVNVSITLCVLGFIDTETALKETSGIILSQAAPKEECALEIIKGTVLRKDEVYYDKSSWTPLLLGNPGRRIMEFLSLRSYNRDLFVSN
The IC50 is the concentration that gives 50% inhibition. As to `CC1(C)[C@@H](O)CC[C@]2(C)[C@H]3C(=O)C=C4[C@@H]5C[C@@](C)(C(=O)O)CC[C@]5(C)CC[C@@]4(C)[C@]3(C)CC[C@@H]12` (stereo in doubt; 1) [ENOXOLONE], the IC50 was 90 nM.

The next test concerns the target 11-beta-hydroxysteroid dehydrogenase 1 (Homo sapiens) (UniProt P28845). The experiment in a line: Inhibition of human recombinant 11beta-HSD1 expressed in HEK293 cells assessed as conversion of [1,2-3H]cortisone to cortisol at 1 uM after 10 mins by scintillation counting. Format: cell-based. An outline of the steps: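 Lysates of HEK-293 cells (no endogenous 11β-HSD) expressing recombinant human 11β-HSD1. Reduction of [1,2-3H]cortisone to cortisol was run for 10 min at 37 °C with 200 nM cortisone (final) and NADPH as cofactor; solvent ≤0.1%. Reactions were stopped with methanol containing 2 mM unlabeled cortisone and cortisol. Steroids were separated by TLC and counted by scintillation. Three independent experiments.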
Broadly, the inhibition is how much of the control response was suppressed. Take `CC(=O)O[C@H]1CC[C@]2(C)[C@H]3C(=O)C=C4[C@@H]5C[C@@](C)(C=NO)CC[C@]5(C)CC[C@@]4(C)[C@]3(C)CC[C@H]2C1(C)C`: the inhibition is 43.3%. On the same count and under the same terms, with `CN(C)CCNC(=O)[C@@]1(C)CC[C@]2(C)CC[C@]3(C)C(=CC(=O)[C@@H]4[C@@]5(C)CC[C@H](O)C(C)(C)[C@@H]5CC[C@]43C)[C@@H]2C1` the figure was 36%. On the same count and under the same terms, the figure for `CON=C1CC[C@]2(C)[C@H]3C(=O)C=C4[C@@H]5C[C@@](C)(C(=O)O)CC[C@]5(C)CC[C@@]4(C)[C@]3(C)CC[C@H]2C1(C)C` is 63.2%; for `CC1(C)C(=O)CC[C@]2(C)[C@H]3C(=O)C=C4[C@@H]5C[C@@](C)(C(=O)O)CC[C@]5(C)CC[C@@]4(C)[C@]3(C)CC[C@@H]12` it is 63.8%.

With `C=CCNC(=O)[C@@]1(C)CC[C@]2(C)CC[C@]3(C)C(=CC(=O)[C@@H]4[C@@]5(C)CC[C@H](O)C(C)(C)[C@@H]5CC[C@]43C)[C@@H]2C1`, the inhibition was 6.2%. Still for that read-out and setting: the figure for `CC1(C)[C@H](O)CC[C@]2(C)[C@H]3C(=O)C=C4[C@@H]5C[C@@](C)(C(=O)O)CC[C@]5(C)CC[C@@]4(C)[C@]3(C)CC[C@@H]12` is 97.4%; for `CC(=O)O[C@H]1CC[C@]2(C)[C@H]3C(=O)C=C4[C@@H]5C[C@@](C)(C(=O)NN)CC[C@]5(C)CC[C@@]4(C)[C@]3(C)CC[C@H]2C1(C)C` it is 90.9%; for `CC1(C)[C@@H](O[C@H]2O[C@H](C(=O)O)[C@@H](O)[C@H](O)[C@H]2O[C@@H]2O[C@H](C(=O)O)[C@@H](O)[C@H](O)[C@H]2O)CC[C@]2(C)[C@H]3C(=O)C=C4[C@@H]5C[C@@](C)(C(=O)O)CC[C@]5(C)CC[C@@]4(C)[C@]3(C)CC[C@@H]12` it is 63.2%. On the same count and under the same terms, with `CC1(C)[C@@H](O)CC[C@]2(C)[C@H]3C(=O)C=C4[C@@H]5C[C@@](C)(C(=O)O)CC[C@]5(C)CC[C@@]4(C)[C@]3(C)CC[C@@H]12` (stereo in doubt; 23) the figure was 49.7%; with `CC1(C)[C@@H](O)CC[C@]2(C)[C@H]3C(=O)C=C4[C@@H]5C[C@@](C)(C(=O)N6CCC(C(=O)O)CC6)CC[C@]5(C)CC[C@@]4(C)[C@]3(C)CC[C@@H]12`, 19.5%; with `CC1(C)[C@@H](O)CC[C@]2(C)[C@H]3C(=O)C=C4[C@@H]5C[C@@](C)(C(=O)NCC(=O)O)CC[C@]5(C)CC[C@@]4(C)[C@]3(C)CC[C@@H]12`, 2.7%. As for `CCNC(=O)N(CCCN(C)C)C(=O)[C@@]1(C)CC[C@]2(C)CC[C@]3(C)C(=CC(=O)[C@@H]4[C@@]5(C)CC[C@H](O)C(C)(C)[C@@H]5CC[C@]43C)[C@@H]2C1`, the inhibition stood at 32.5%.

For `C#CCNC(=O)[C@@]1(C)CC[C@]2(C)CC[C@]3(C)C(=CC(=O)[C@@H]4[C@@]5(C)CC[C@H](O)C(C)(C)[C@@H]5CC[C@]43C)[C@@H]2C1`, the inhibition stood at 10.1%.

Consider `CC1(C)[C@@H](OP(=O)(O)O)CC[C@]2(C)[C@H]3C(=O)C=C4[C@@H]5C[C@@](C)(C(=O)O)CC[C@]5(C)CC[C@@]4(C)[C@]3(C)CC[C@@H]12`, for which the inhibition is 86%.

For `CC1(C)[C@@H](OC(=O)CCC(=O)O)CC[C@]2(C)[C@H]3C(=O)C=C4[C@@H]5C[C@@](C)(C(=O)O)CC[C@]5(C)CC[C@@]4(C)[C@]3(C)CC[C@@H]12`, the inhibition was found to be 87.7%.

As to `CC(=O)O[C@H]1CC[C@]2(C)[C@H]3C(=O)C=C4[C@@H]5C[C@@](C)(C(=O)O)CC[C@]5(C)CC[C@@]4(C)[C@]3(C)CC[C@H]2C1(C)C`, the inhibition is 47.1%.

For the compound `CC1(C)[C@@H](O)CC[C@]2(C)[C@H]3C(=O)C=C4[C@@H]5C[C@@](C)(C(=O)NCCO)CC[C@]5(C)CC[C@@]4(C)[C@]3(C)CC[C@@H]12`, the inhibition came out at 2.9%. Same read-out and setting: the figure for `CC1(C)[C@@H](O)CC[C@]2(C)[C@H]3C(=O)C=C4[C@@H]5C[C@@](C)(C(=O)O)CC[C@]5(C)CC[C@@]4(C)[C@]3(C)CC[C@@H]12` (stereo in doubt; 1) is 91.2%.
